From ChEMBL document CHEMBL4339192, “De Novo Designed Amphipathic α-Helical Antimicrobial Peptides Incorporating Dab and Dap Residues on the Polar Face To Treat the Gram-Negative Pathogen, Acinetobacter baumannii” (J Med Chem, 2019)
Where a SMILES comes first, the peptide text is derived from it. [ ]: non-standard residue; d: D form. dOrn = NCCC[C@@H](N)C(=O)O

Columns and labels:
Type in all cases: functional
[1] = tested on: Acinetobacter baumannii; experiment: Antibacterial activity against Acinetobacter baumannii 649 measured after 24 hrs in presence of 25% human serum by microtiter dilution method; settings: Acinetobacter baumannii, 649, 24 h
Method in brief: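 Blood strain 649 was tested by MH broth microdilution with and without 25% (v/v) human serum added to the medium. The test used a final inoculum of 5 × 10^5 cfu/mL and incubation at 37 °C. The ratio is the MIC in serum over the MIC in MH alone.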

[2] = tested on: Acinetobacter baumannii; experiment: Antibacterial activity against Acinetobacter baumannii 649 measured after 24 hrs by microtiter dilution method; settings: Acinetobacter baumannii, 649, 24 h
Method in brief: (§1)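 Broth microdilution in Mueller-Hinton (MH) medium. […] Plates were incubated 24 h at 37 °C. MIC was the lowest peptide concentration that inhibited growth, based on three sets of replicates.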

[3] = tested on: Acinetobacter baumannii; experiment: Antibacterial activity against Acinetobacter baumannii isolate 1001611 measured after 24 hrs by microtiter dilution method; settings: isolate 1001611, 24 h; method in brief: as §1
[4] = tested on: Acinetobacter baumannii; experiment: Antibacterial activity against Acinetobacter baumannii isolate 1021371 measured after 24 hrs by microtiter dilution method; settings: isolate 1021371, 24 h; method in brief: as §1
[5] = tested on: Acinetobacter baumannii; experiment: Antibacterial activity against Acinetobacter baumannii isolate 952654 measured after 24 hrs by microtiter dilution method; settings: isolate 952654, 24 h; method in brief: as §1
[6] = tested on: Acinetobacter baumannii; experiment: Antibacterial activity against Acinetobacter baumannii isolate 9383370 measured after 24 hrs by microtiter dilution method; settings: isolate 9383370, 24 h; method in brief: as §1
[7] = tested on: Acinetobacter baumannii; experiment: Antibacterial activity against Acinetobacter baumannii isolate 961997 measured after 24 hrs by microtiter dilution method; settings: isolate 961997, 24 h; method in brief: as §1
[8] = tested on: Acinetobacter baumannii; experiment: Antibacterial activity against Acinetobacter baumannii isolate 1002956 measured after 24 hrs by microtiter dilution method; settings: isolate 1002956, 24 h; method in brief: as §1
[9] = tested on: Acinetobacter baumannii; experiment: Antibacterial activity against Acinetobacter baumannii isolate 977751 measured after 24 hrs by microtiter dilution method; settings: isolate 977751, 24 h; method in brief: as §1
[10] = tested on: Acinetobacter baumannii; experiment: Antibacterial activity against Acinetobacter baumannii isolate 1035166 measured after 24 hrs by microtiter dilution method; settings: isolate 1035166, 24 h; method in brief: as §1
[11] = tested on: Acinetobacter baumannii; experiment: Antibacterial activity against Acinetobacter baumannii isolate 1010282 measured after 24 hrs by microtiter dilution method; settings: isolate 1010282, 24 h; method in brief: as §1
[12] = tested on: Acinetobacter baumannii; experiment: Antibacterial activity against Acinetobacter baumannii isolate 1010245 measured after 24 hrs by microtiter dilution method; settings: isolate 1010245, 24 h; method in brief: as §1
[13] = tested on: Acinetobacter baumannii; experiment: Antibacterial activity against Acinetobacter baumannii isolate 1017395 measured after 24 hrs by microtiter dilution method; settings: isolate 1017395, 24 h; method in brief: as §1
[14] = tested on: Acinetobacter baumannii; experiment: Antibacterial activity against Acinetobacter baumannii isolate 968886 measured after 24 hrs by microtiter dilution method; settings: isolate 968886, 24 h; method in brief: as §1
[15] = tested on: Acinetobacter baumannii; experiment: Antibacterial activity against Acinetobacter baumannii isolate 964304 measured after 24 hrs by microtiter dilution method; settings: isolate 964304, 24 h; method in brief: as §1
[16] = tested on: Acinetobacter baumannii; experiment: Antibacterial activity against Acinetobacter baumannii isolate 963659 measured after 24 hrs by microtiter dilution method; settings: isolate 963659, 24 h; method in brief: as §1
[17] = tested on: Acinetobacter baumannii; experiment: Antibacterial activity against Acinetobacter baumannii isolate 1018887 measured after 24 hrs by microtiter dilution method; settings: isolate 1018887, 24 h; method in brief: as §1
[18] = tested on: Acinetobacter baumannii; experiment: Antibacterial activity against Acinetobacter baumannii isolate 1035794 measured after 24 hrs by microtiter dilution method; settings: isolate 1035794, 24 h; method in brief: as §1
[19] = tested on: Acinetobacter baumannii; experiment: Antibacterial activity against Acinetobacter baumannii isolate 981650 measured after 24 hrs by microtiter dilution method; settings: isolate 981650, 24 h; method in brief: as §1
[20] = tested on: Acinetobacter baumannii; experiment: Antibacterial activity against Acinetobacter baumannii isolate 965463 measured after 24 hrs by microtiter dilution method; settings: isolate 965463, 24 h; method in brief: as §1
[21] = tested on: Acinetobacter baumannii; experiment: Antibacterial activity against polymyxin B/colistin-resistant Acinetobacter baumannii M89963 measured after 24 hrs by microtiter dilution method; settings: M89963, 24 h; method in brief: as §1
[22] = tested on: Acinetobacter baumannii; experiment: Antibacterial activity against polymyxin B/colistin-resistant Acinetobacter baumannii M89955 measured after 24 hrs by microtiter dilution method; settings: M89955, 24 h; method in brief: as §1
[23] = tested on: Acinetobacter baumannii; experiment: Antibacterial activity against polymyxin B/colistin-resistant Acinetobacter baumannii M89953 measured after 24 hrs by microtiter dilution method; settings: M89953, 24 h; method in brief: as §1
[24] = tested on: Acinetobacter baumannii; experiment: Antibacterial activity against polymyxin B/colistin-resistant Acinetobacter baumannii M89952 measured after 24 hrs by microtiter dilution method; settings: M89952, 24 h; method in brief: as §1
[25] = tested on: Acinetobacter baumannii; experiment: Antibacterial activity against polymyxin B/colistin-resistant Acinetobacter baumannii M89951 measured after 24 hrs by microtiter dilution method; settings: M89951, 24 h; method in brief: as §1
[26] = tested on: Acinetobacter baumannii; experiment: Antibacterial activity against polymyxin B/colistin-resistant Acinetobacter baumannii M89949 measured after 24 hrs by microtiter dilution method; settings: M89949, 24 h; method in brief: as §1
[27] = tested on: Acinetobacter baumannii; experiment: Antibacterial activity against polymyxin B/colistin-resistant Acinetobacter baumannii M89941 measured after 24 hrs by microtiter dilution method; settings: M89941, 24 h; method in brief: as §1
[28] = tested on: Acinetobacter baumannii; experiment: Antibacterial activity against Acinetobacter baumannii isolate 1007660 measured after 24 hrs by microtiter dilution method; settings: isolate 1007660, 24 h; method in brief: as §1
[29] = tested on: Acinetobacter baumannii; experiment: Antibacterial activity against Acinetobacter baumannii isolate 963618 measured after 24 hrs by microtiter dilution method; settings: isolate 963618, 24 h; method in brief: as §1

Measured: MIC

CC(=O)N[C@H](CCCCN)C(=O)N[C@H](CC(C)C)C(=O)N[C@H](CCCCN)C(=O)N[C@H](CO)C(=O)N[C@H](CC(C)C)C(=O)N[C@H](CC(C)C)C(=O)N[C@H](CCCCN)C(=O)N[C@@H](C(=O)N[C@H](CC(C)C)C(=O)N[C@H](CO)C(=O)N[C@H](CCCCN)C(=O)N[C@H](C)C(=O)N[C@H](CCCCN)C(=O)N[C@H](C)C(=O)N[C@H](C)C(=O)N[C@H](CCCCN)C(=O)N[C@H](CC(C)C)C(=O)N[C@H](CCCCN)C(=O)N[C@@H](C(=O)N[C@H](CC(C)C)C(=O)N[C@H](CC(C)C)C(=O)N[C@H](CCCCN)C(=O)N[C@H](C)C(=O)N[C@H](CC(C)C)C(=O)N[C@H](CO)C(=O)N[C@H](CCCCN)C(N)=O)[C@H](C)O)[C@H](C)O (Ac-[dK][dL][dK][dS][dL][dL][dK][dT][dL][dS][dK][dA][dK][dA][dA][dK][dL][dK][dT][dL][dL][dK][dA][dL][dS][dK]-NH2)
1.4 µM: [7] | [15]
0.3 µM: [1] | [2] | [8] | [9] | [22] | [25] | [27]
not listed: [28] | [29]
0.7 µM: all other assays above

CC(=O)N[C@H](CCCCN)C(=O)N[C@H](CC(C)C)C(=O)N[C@H](CCCCN)C(=O)N[C@H](CO)C(=O)N[C@H](CC(C)C)C(=O)N[C@H](CC(C)C)C(=O)N[C@H](CCCCN)C(=O)N[C@@H](C(=O)N[C@H](CC(C)C)C(=O)N[C@H](CO)C(=O)N[C@H](CCCCN)C(=O)N[C@H](C)C(=O)N[C@H](CCCCN)C(=O)N[C@H](C)C(=O)N[C@H](C)C(=O)N[C@H](CCCCN)C(=O)N[C@H](CC(C)C)C(=O)N[C@H](CCCCN)C(=O)N[C@@H](C(=O)N[C@H](CC(C)C)C(=O)N[C@H](CC(C)C)C(=O)N[C@H](CCCCN)C(=O)N[C@H](C)C(=O)N[C@H](CC(C)C)C(=O)N[C@H](CO)C(=O)N[C@H](CO)C(N)=O)[C@H](C)O)[C@H](C)O (Ac-[dK][dL][dK][dS][dL][dL][dK][dT][dL][dS][dK][dA][dK][dA][dA][dK][dL][dK][dT][dL][dL][dK][dA][dL][dS][dS]-NH2)
1.5 µM: [23]
1.4 µM: [4] | [5] | [7] | [10] | [11] | [13] | [15] | [16] | [17] | [18]
not listed: [19]
0.7 µM: all other assays above

CC(=O)N[C@H](CCCCN)C(=O)N[C@H](CC(C)C)C(=O)N[C@H](CCCN)C(=O)N[C@H](CO)C(=O)N[C@H](CC(C)C)C(=O)N[C@H](CC(C)C)C(=O)N[C@H](CCCN)C(=O)N[C@@H](C(=O)N[C@H](CC(C)C)C(=O)N[C@H](CO)C(=O)N[C@H](CCCN)C(=O)N[C@H](C)C(=O)N[C@H](C)C(=O)N[C@H](C)C(=O)N[C@H](C)C(=O)N[C@H](C)C(=O)N[C@H](CC(C)C)C(=O)N[C@H](CCCN)C(=O)N[C@@H](C(=O)N[C@H](CC(C)C)C(=O)N[C@H](CC(C)C)C(=O)N[C@H](CCCN)C(=O)N[C@H](C)C(=O)N[C@H](CC(C)C)C(=O)N[C@H](CO)C(=O)N[C@H](CCCN)C(N)=O)[C@H](C)O)[C@H](C)O (Ac-[dK][dL][dOrn][dS][dL][dL][dOrn][dT][dL][dS][dOrn][dA][dA][dA][dA][dA][dL][dOrn][dT][dL][dL][dOrn][dA][dL][dS][dOrn]-NH2)
3 µM: [6] | [13] | [14] | [17] | [18] | [20]
6 µM: [9]
0.7 µM: [16]
2.9 µM: [21] | [26] | [27]
not listed: [1] | [22]
1.5 µM: all other assays above
